Experimental data as given in ChEMBL document CHEMBL1134558, “Discovery of estrogen sulfotransferase inhibitors from a purine library screen” (J Med Chem, 2001).

Biological target: T1, Sulfotransferase 1E1 (Mus musculus, UniProt P49891)
T1 sequence (P49891 whole entry): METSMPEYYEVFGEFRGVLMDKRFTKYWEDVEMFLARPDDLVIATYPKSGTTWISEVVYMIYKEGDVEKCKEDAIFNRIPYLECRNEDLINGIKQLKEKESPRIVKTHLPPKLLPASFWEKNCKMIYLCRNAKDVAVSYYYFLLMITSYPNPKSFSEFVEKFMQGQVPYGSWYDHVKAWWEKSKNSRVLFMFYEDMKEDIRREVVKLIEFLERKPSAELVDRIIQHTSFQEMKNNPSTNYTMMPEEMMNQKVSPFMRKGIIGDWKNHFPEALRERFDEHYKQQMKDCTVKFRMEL
Assay: Inhibition of estrogen sulfotransferase (EST) in TLC radiolabel transfer assay
Outline: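 Murine EST expressed and purified as an N-terminal GST fusion. Transfer of ³⁵S-sulfate from ³⁵S-PAPS to estrone acceptor; extent of reaction measured by TLC separation and phosphorimaging. IC50 values taken from this radiolabel transfer assay. In the screen each compound was tested at 100 μM, with >70% inhibition scored as a hit.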

| IC50 [µM] | Compound |
| --- | --- |
| 60 | Cn1cnc2c(NCc3cc(Cl)cc(Cl)c3)nc(NCC(N)=O)nc21 |
| > 200 | O=[N+]([O-])c1ccc(CNc2nc(NCC3CCCCC3)c3ncn(CCO)c3n2)cc1 |
| > 200 | Cn1cnc2c(N(CCO)CCO)nc(NCC(N)=O)nc21 |
| 60 | COc1ccc(CNc2nc(N[C@H](CO)CC(C)C)nc3c2ncn3C(C)C)cc1 |
| 100 | Cn1cnc2c(N(CCO)CCNCCO)nc(NCC(N)=O)nc21 |
| 0.5 | COc1ccc(CNc2nc(N3CCCCCC3)nc3c2ncn3C(C)C)cc1 |
| 30 | Cn1cnc2c(NCc3ccccc3N)nc(NCC(N)=O)nc21 |
| 60 | CC(O)CNc1nc(NCC(N)=O)nc2c1ncn2C (configuration not stated) |
| 30 | COc1ccc(CNc2nc(NCc3ccccc3)nc3c2ncn3CCO)cc1 |
| 72 | CC(C)n1cnc2c(NCc3ccc(N)cc3)nc(NCCCCC(=O)C3CSC(=O)N3)nc21 (configuration not stated) |
| 80 | COc1ccc(CNc2nc(N3CCN(C)CC3)nc3c2ncn3C(C)C)cc1 |
| 35 | Cn1cnc2c(NCc3ccc(Cl)cc3)nc(NCC(N)=O)nc21 |
